The record followed here is ChEMBL document CHEMBL4251542, “Discovery of cyclopropyl chromane-derived pyridopyrazine-1,6-dione γ-secretase modulators with robust central efficacy” (Medchemcomm, 2017).

Data set [1] in a line: Cardiotoxicity in Wistar rat langendorff isolated heart model assessed as decrease in left ventricle pressure perfused for 5 mins measured for 1 min. Format: toxicity, tissue-based.
The subject of data set [2] is MDR1 (P-gp), human. Kind of data set: in vitro. The note with it: dog, MDCK-MDR1.
The nature of data set [3]: Apparent intrinsic clearance in human liver microsomes. Format: ADME, microsome. The note with it: read-out: CLH.
A short description of data set [4]: Total Cmax in Sprague-Dawley rat at 300 mg/kg administered via oral gavage measured at 1 to 24 hrs post dose. Format: ADME, organism-based. Conditions: in vivo. On the set-up: dose 300 mg/kg, route oral.
Data set [5] relates to Rattus norvegicus. The experiment in a line: Toxicity in Sprague-Dawley rat assessed as lethality at 300 mg/kg administered via oral gavage. Format: organism-based. The note with it: in vivo.
A short description of data set [6]: Cardiotoxicity in Wistar rat langendorff isolated heart model assessed as decrease in contractility perfused for 5 mins measured for 1 min. Format: toxicity, tissue-based.
Data set [7] in a line: Cardiotoxicity in Wistar rat langendorff isolated heart model assessed as decrease in perfusion pressure perfused for 5 mins measured for 1 min. Format: toxicity, tissue-based.
For data set [8], the system named is Rattus norvegicus. Kind of data set: Unbound Cmax in Sprague-Dawley rat at 300 mg/kg administered via oral gavage measured at 1 to 24 hrs post dose. Format: ADME, organism-based. The note with it: in vivo.
Data set [9] deals with Gamma-secretase. Kind of data set: Modulation of gamma-secretase (unknown origin) expressed in CHO cells co-expressing human wild type APP assessed as reduction in amyloid beta 42 levels after 24 hrs by ELISA. Format: cell-based.
The nature of data set [10]: Ratio of IC50 for decrease in contractility of Wistar rat langendorff isolated heart model to fCmax in Sprague-Dawley rat at 30 mg/kg administered via oral gavage. Conditions: in vivo. Format: organism-based.
Data set [11] deals with Rattus norvegicus. The experiment in a line: Toxicity in Sprague-Dawley rat assessed as lethality at 30 mg/kg administered via oral gavage. Format: organism-based. Conditions: in vivo. The procedure, abridged:
(§1)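 Single escalating oral gavage doses given to Sprague-Dawley rats, 3 per sex per dose. Suspension in 0.5% methylcellulose with 0.1% Polysorbate 80, dosed at 10 mL/kg. Clinical signs watched continuously for the first several hours and/or intermittently through the dosing day. Plasma drug levels sampled at 1, 4, 8 and 24 h post-dose. Lethality scored per group of 6.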

The nature of data set [12]: Total Cmax in Sprague-Dawley rat at 30 mg/kg administered via oral gavage measured at 1 to 24 hrs post dose. Conditions: in vivo. Format: ADME, organism-based. The arrangement: dose 30 mg/kg, route oral. The procedure, abridged:
(§2)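 Single escalating oral gavage doses given to Sprague-Dawley rats, 3/sex/dose. Suspension in 0.5% methylcellulose with 0.1% Polysorbate 80, dosed at 10 mL/kg. […] Clinical signs also monitored.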

Data set [13] concerns Rattus norvegicus. The experiment in a line: Unbound Cmax in Sprague-Dawley rat at 30 mg/kg administered via oral gavage measured at 1 to 24 hrs post dose. Format: ADME, organism-based. Conditions: in vivo. An outline of the steps: as §2
Data set [14] in a line: Unbound brain concentration in Sprague-Dawley rat at 10 mg/kg, po. The note with it: in vivo. Format: ADME, organism-based.
A short description of data set [15]: Clearance in rat at 1 mg/kg, iv. Conditions: in vivo. Format: ADME, organism-based.
The test system of data set [16] is Rattus norvegicus. Kind of data set: Reduction of amyloid beta 42 levels in Sprague-Dawley rat at 10 mg/kg, po measured at 4 hrs by DELFIA analysis relative to control. Format: functional. On the set-up: scale not given: the % may be the effect or the level left. The procedure, abridged: (§3)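 Male Sprague-Dawley rats (254-326 g) dosed orally with vehicle or 10 or 40 mg/kg. Brains taken at 1, 4, 8, 11, 16 and 20 h post-dose, 4 rats per group. Homogenized in 0.4% DEA/50 mM NaCl, held overnight at 4 °C, spun at 135,000xg for 1 h. Supernatant cleaned by solid-phase extraction and concentrated; Aβ42 read by DELFIA as % change vs vehicle.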

Data set [17] is described as follows: Oral bioavailability in rat at 5 mg/kg. The note with it: in vivo. Format: ADME, organism-based.
The nature of data set [18]: Fraction unbound in rat plasma. Format: ADME, cell-free.
In data set [19] the test system is Rattus norvegicus. The experiment in a line: Reduction of amyloid beta 42 levels in Sprague-Dawley rat at unbound brain concentration administered 10 mg/kg, po by DELFIA analysis relative to control. Format: functional.
Data set [20] is described as follows: Fraction unbound in rat brain. Format: ADME, tissue-based.
The test system of data set [21] is Rattus norvegicus. The experiment in a line: Reduction of amyloid beta 42 levels in Sprague-Dawley rat at 40 mg/kg, po measured at 4 hrs by DELFIA analysis relative to control. Format: functional. On the set-up: scale not given: the % may be the effect or the level left. The procedure, abridged: as §3
The nature of data set [22]: Ratio of drug level in brain to plasma in rat at 5 mg/kg, sc measured at 1 to 7 hrs. Format: ADME, organism-based. The note with it: brain and plasma, read-out: BPR.
The nature of data set [23]: Unbound brain concentration in Sprague-Dawley rat at 40 mg/kg, po. Format: ADME, organism-based. The note with it: in vivo.
Data set [24] can be described thus: Half life in rat at 1 mg/kg, iv. Format: ADME, organism-based. The note with it: in vivo.
In data set [25] the test system is Rattus norvegicus. Kind of data set: Unbound Cmax in Sprague-Dawley rat at 100 mg/kg administered via oral gavage measured at 1 to 24 hrs post dose. Format: ADME, organism-based. The note with it: in vivo. The procedure, abridged: as §2
The nature of data set [26]: Ratio of IC50 for decrease in contractility of Wistar rat langendorff isolated heart model to fCmax in Sprague-Dawley rat at 100 mg/kg administered via oral gavage. Format: organism-based. Conditions: in vivo.
Data set [27] has as its system Rattus norvegicus. The experiment in a line: Toxicity in Sprague-Dawley rat assessed as lethality at 100 mg/kg administered via oral gavage. Format: organism-based. Conditions: in vivo. An outline of the steps: as §1
The nature of data set [28]: Total Cmax in Sprague-Dawley rat at 100 mg/kg administered via oral gavage measured at 1 to 24 hrs post dose. Format: ADME, organism-based. The arrangement: dose 100 mg/kg, route oral. Conditions: in vivo. An outline of the steps: as §2

The term IC50 denotes the midpoint of a concentration-inhibition curve. By efflux ratio is commonly meant a quotient of directional permeabilities that is used to spot active efflux. What is called Cmax is the peak of the concentration-time curve. Usually EC50 stands for the concentration at which the effect is half-maximal. By clearance is commonly meant a measure of how efficiently the substance is removed, as volume per time. By bioavailability is commonly meant the share of a dose that reaches the circulation, judged against a reference dose that is usually intravenous. Broadly, the fraction unbound is free concentration divided by total concentration. Usually half-life stands for the time in which the quantity being followed falls by half.

Some results are limits rather than exact numbers.

In the case of `Cc1cn(-c2ccc3n(c2=O)CCN(C[C@@]24C[C@@H]2C(C)(C)Oc2ccc(OC(F)(F)F)cc24)C3=O)cn1`, the concentration for half-maximal inhibition (IC50) at 5 min in data set [1] and in [6] was more than 30000 nM throughout. The efflux ratio at 5 h, 2 µM in data set [2] came out at 2.1. For the same compound, in data set [3], the microsomal CLint is 42.4 µL/min/mg. In data set [4], the peak concentration (Cmax) worked out at 60.9 µM. Further, the Activity entry in data set [5] is “Non-Toxic”. Moreover, the concentration for a half-maximal effect (EC50) at 5 min in data set [7] is more than 30000 nM. Moreover, in [8], the fCmax is listed as 670 nM. Besides, the IC50 in data set [9] turned out to be 5.1 nM.

With `Cc1cn(-c2ccc3n(c2=O)CCN(CC2CCOc4ccc(C(F)(F)F)cc42)C3=O)cn1` (stereo unspecified), the efflux ratio at 5 h, 2 µM in [2] came out at 1.9. Also, in [3], the microsomal CLint turned out to be 37.6 µL/min/mg. For the same compound, the IC50 in [9] is 322 nM.

Consider `Cc1cn(-c2ccc3n(c2=O)CCN(C[C@]24C[C@H]2COc2ccc(C(F)(F)F)cc24)C3=O)cn1`, for which, in [2], the efflux ratio at 5 h, 2 µM is 1.9. Besides, the microsomal CLint in data set [3] came out at 70.5 µL/min/mg. The concentration for half-maximal inhibition (IC50) in data set [9] is 129 nM.

On to `Cc1cn(-c2ccc3n(c2=O)CCN(CC2=CC(C)(C)Oc4ccc(Cl)cc42)C3=O)cn1`, for which the efflux ratio at 5 h, 2 µM in [2] worked out at 1.9. In data set [9], the 50% inhibitory concentration (IC50) stood at 53 nM.

For the compound `Cc1cn(-c2ccc3n(c2=O)CCN([C@@H](C)C2=CC(C)(C)Oc4ccc(C(F)(F)F)cc42)C3=O)cn1`, the values for the IC50 at 5 min in data set [1] and in [6] were 1030 nM and 1360 nM, respectively. In addition, in data set [2], the efflux ratio at 5 h, 2 µM amounted to 1.9. In data set [3], the microsomal CLint was found to be 14.3 µL/min/mg. Moreover, the Ratio in data set [10] is 6.6. Moreover, in [11], the Activity result is “Toxic”. In addition, the Cmax in data set [12] was found to be 5.84 µM. The EC50 at 5 min in data set [7] amounted to 576 nM. Also, the fCmax in [13] amounted to 205 nM. The IC50 in data set [9] was 4.9 nM.

In the case of `Cc1cn(-c2ccc3n(c2=O)CCN([C@H](C)C2=CC(C)(C)Oc4ccc(C(F)(F)F)cc42)C3=O)cn1`, the efflux ratio at 5 h, 2 µM in data set [2] was found to be 1.8. In data set [3], the microsomal CLint was determined as 242 µL/min/mg. Moreover, the IC50 in data set [9] amounted to 801 nM.

Take `COc1ccc2c(c1)[C@]1(CN3CCn4c(ccc(-n5cnc(C)c5)c4=O)C3=O)C[C@@H]1CO2`: the efflux ratio at 5 h, 2 µM in data set [2] was determined as 2.2. The microsomal CLint in data set [3] was 33.7 µL/min/mg. In data set [9], the half-maximal inhibitory concentration (IC50) was 181 nM.

As for `Cc1cn(-c2ccc3n(c2=O)CCN(CC2=CC(C)(C)Oc4ccc(C(F)(F)F)cc42)C3=O)cn1`, the efflux ratio at 5 h, 2 µM in data set [2] is 2. For the same compound, the microsomal CLint in [3] turned out to be 47.8 µL/min/mg. The concentration for half-maximal inhibition (IC50) in data set [9] stood at 13 nM.

Regarding `Cc1cn(-c2ccc3n(c2=O)CCN(CC2=CCOc4ccc(C(F)(F)F)cc42)C3=O)cn1`, the efflux ratio at 5 h, 2 µM in data set [2] was 1.7. For the same compound, the microsomal CLint in [3] was determined as 108 µL/min/mg. The IC50 in data set [9] was 30 nM.

For the compound `Cc1cn(-c2ccc3n(c2=O)CCN(C[C@@]24C[C@@H]2C(C)(C)Oc2ccc(C(F)(F)F)cc24)C3=O)cn1`, the IC50 at 5 min in data set [1] and in [6] was more than 30000 nM each time. In addition, the “Drug uptake(free)” value in [14] was 11 nM; in data set [23], 67 nM. The same compound registered a clearance in data set [15] of 26.4 mL/min/kg. In [3], the microsomal CLint turned out to be 34.5 µL/min/mg. Besides, the Activity in data set [16] is listed as 40%; in data set [5] it was “Non-Toxic”; in data set [21] it was 62%. The peak level in data set [4] (Cmax) was 90.4 µM. This compound had a bioavailability in [17] of 67%. Besides, the figures for the fraction unbound in [18] and in data set [20] were 0.018 and 0.0054, respectively. Moreover, the “%max” value in data set [19] stood at 40%. Besides, in data set [7], the concentration for a half-maximal effect (EC50) at 5 min was more than 30000 nM. For the same compound, in data set [22], the Kp was 0.76. The fCmax in data set [8] is on record as 1620 nM. The half-life in [24] was 1.6 h.

For `Cc1cn(-c2ccc3n(c2=O)CCN(C[C@@]24C[C@@H]2COc2cc(C(F)(F)F)ccc24)C3=O)cn1`, in [2], the efflux ratio at 5 h, 2 µM was found to be 1.7. The microsomal CLint in data set [3] came out at 14.6 µL/min/mg. Also, the 50% inhibitory concentration (IC50) in [9] turned out to be 52 nM.

For the compound `Cc1cn(-c2ccc3n(c2=O)CCN(C[C@@]24C[C@@H]2COc2ccc(Cl)cc24)C3=O)cn1`, in data set [2], the efflux ratio at 5 h, 2 µM worked out at 1.8. The microsomal CLint in [3] came out at 43.9 µL/min/mg. In [9], the IC50 worked out at 63 nM.

As to `Cc1cn(-c2ccc3n(c2=O)CCN([C@@H](C)C2=CC(C)(C)Oc4ccc(OC(F)(F)F)cc42)C3=O)cn1`, the IC50 at 5 min in data set [1] is 1620 nM; in data set [6], 2480 nM. The compound also had a fCmax in [25] of 620 nM. In addition, the efflux ratio at 5 h, 2 µM in data set [2] is 1.9. In data set [3], the microsomal CLint was 25.7 µL/min/mg. In addition, the Ratio in data set [26] came out at 4. Besides, the Activity entry in [27] is given as “Toxic”. Moreover, in data set [7], the EC50 at 5 min was found to be 1370 nM. The same compound returned a peak concentration (Cmax) in data set [28] of 17.7 µM. Moreover, the IC50 in data set [9] is 6 nM.

For the compound `Cc1cn(-c2ccc3n(c2=O)CCN(C[C@@]24C[C@@H]2COc2ccc(C(F)(F)F)cc24)C3=O)cn1`, the efflux ratio at 5 h, 2 µM in [2] is 2.4. The microsomal CLint in data set [3] was 37.9 µL/min/mg. Moreover, the IC50 in data set [9] came out at 5.6 nM.
